Blank lines part the entries; values can stand above or below the compound they belong to. Square brackets hold non-standard residues; d marks the D form. Ends that are not written are not given here. pY = N[C@@H](Cc1ccc(OP(=O)(O)O)cc1)C(=O)O
What was measured:
GRB2-KO HeLa cells [1] = experiment: Annexin V/PI staining assay, GRB2-KO cells; format: cell-based, human; conditions: FACS, 50 μM olaparib for 72 hours, triplicate
Outline: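 HeLa cells (GRB2-knockout and comparison lines) grown in RPMI 1640 with 10% FBS at 10% CO2. Cells treated 72 h with DMSO or 50 μM PARP inhibitor, then trypsinized, washed and resuspended in annexin-binding buffer. Labelled with annexin V–Alexa Fluor 647 plus PI for 15 min at room temperature in the dark. Annexin V- and PI-positive fractions scored by flow cytometry against the DMSO control. Triplicate.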

GRB2-KO HeLa cells [2] = experiment: Sulforhodamine B assay of olaparib-induced cytotoxicity, GRB2-KO cells; format: cell-based, human; conditions: Sulforhodamine B assay, ratio of IC50 WT vs GRB2-KO
[3] = as above; format: cell-based, human; conditions: human, GRB2-KO HeLa cells
[4] = Sulforhodamine B assay of olaparib-induced cytotoxicity, control cells; format: cell-based; conditions: human, control (WT) HeLa cells
Outline: (§1)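 HeLa cells kept in RPMI 1640 with 10% FBS at 10% CO2. Knockout made by CRISPR-Cas9 gRNA delivered by lentivirus, with puromycin or blasticidin selection; clones checked by Western blot and pooled. Stable reconstitution with wild-type or K109R Strep-tagged GRB2. Cytotoxicity of PARP inhibitor read by sulforhodamine B staining. IC50 taken from the concentration–response data.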

[5] = system: GRB2-KO HeLa cells reconstituted with ^K109RGRB2; experiment: Annexin V/PI staining assay, KO + K109R cells; format: cell-based, human; conditions: FACS, 50 μM olaparib for 72 hours, compared with GRB2-KO
[6] = Sulforhodamine B assay of olaparib-induced cytotoxicity, KO + GRB2 cells; format: cell-based; conditions: human, GRB2-KO HeLa cells reconstituted with WT GRB2
Outline: as §1

control (WT) HeLa cells = experiment: Annexin V/PI staining assay, control cells; format: cell-based, human; conditions: FACS, 50 μM olaparib for 72 hours, triplicate
[7] = Sulforhodamine B assay of olaparib-induced cytotoxicity, KO + K109R cells; format: cell-based; conditions: human, GRB2-KO HeLa cells reconstituted with K109R mutant GRB2
Outline: as §1

GRB2-SH2 domain = GRB2-SH2 domain (Homo sapiens, UniProt P62993); experiment: MST binding of synthetic peptides to Atto488-labeled GRB2-SH2 domain; conditions: synthetic peptide
Sequence of GRB2-SH2 domain (P62993 60-152 limits assumed): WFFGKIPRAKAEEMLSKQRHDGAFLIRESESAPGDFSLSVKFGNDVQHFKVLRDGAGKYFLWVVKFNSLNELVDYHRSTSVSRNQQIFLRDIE

[8] = system: human MRE11 (residues 1 to 411); experiment: MST binding of Atto488-labeled GRB2; conditions: bacterially expressed purified proteins

Compound: O=C(c1cc(Cc2n[nH]c(=O)c3ccccc23)ccc1F)N1CCN(C(=O)C2CC2)CC1 [olaparib]
- olaparib-induced apoptosis, share of cells (GRB2-KO HeLa cells [1]): 60%
- sensitivity of GRB2-KO cells relative to WT control cells (GRB2-KO HeLa cells [2]): seven
- IC50 [3]: 18 ± 2.9 µM
- IC50 [4]: 124 ± 41 µM
- olaparib-induced apoptosis, in words [5]: failed to rescue the phenotype
- IC50 [6]: 164 ± 47 µM
- olaparib-induced apoptosis, share of cells (control (WT) HeLa cells): 20%
- IC50 [7]: 20 ± 3 µM

- binding to GRB2-SH2 domain in words (GRB2-SH2 domain): failed to produce a binding isotherm
Compound: PSGGKKATQA(pS)QEY [pS139 H2AX]

- binding to GRB2-SH2 domain in words (GRB2-SH2 domain): failed to produce a binding isotherm
Compound: PSGGKKATQASQE(pY) [pY142 H2AX]

Compound: PWVN[pY]QDGNLN [WVNpYQDGNLN]
- binding to GRB2-SH2 domain in words (GRB2-SH2 domain): limited impact

Compound: ^K109RGRB2: GRB2 lysine-109-to-arginine mutant, MRE11 nonbinding, generated by site-directed mutagenesis
- MRE11 binding in words [8]: no binding

— article PMC8336959 (Science Advances, 2021)
